Test results from ChEMBL document CHEMBL1123541, “Preparation and antitumor activity of 7-substituted 1,2-aziridinomitosenes” (J Med Chem, 1986).

Columns and labels:
[1] = tested on: L1210; assay: Compound was tested for antitumor activity against L-1210 Murine leukemia in BDF1 female mice at a dose of 24 mg/kg per injection; format: functional, Mus musculus
Outline: (§1)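 L-1210 run per NCI protocol. 10^6 ascites cells implanted ip into BDF1 female mice. Aziridinomitosene given on day 1 only, six mice per dose, with a control group of 36 mice. Median survival time in days is recorded, and %T/C = MST treated/MST control × 100, with 125 taken as significant.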

[2] = tested on: Mus musculus; assay: Average weight change of BDF1 female mice at a dose of 24 mg/kg per injection; format: functional
Outline: (§2)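 BDF1 female mice implanted ip with 10^6 ascites leukemia cells, then given the aziridinomitosene on day 1 only, six mice per dose. Average weight change is the weight difference between the treated and control groups.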

[3] = tested on: L1210; assay: Compound was tested for antitumor activity against L-1210 Murine leukemia in BDF1 female mice at a dose of 48 mg/kg per injection; format: functional, Mus musculus; outline: as §1
[4] = tested on: Mus musculus; assay: Average weight change of BDF1 female mice at a dose of 6 mg/kg per injection; format: functional; outline: as §2
[5] = tested on: Mus musculus; assay: Average weight change of BDF1 female mice at a dose of 12.8 mg/kg per injection; format: functional; outline: as §2
[6] = tested on: Mus musculus; assay: Average weight change of BDF1 female mice at a dose of 25.6 mg/kg per injection; format: functional; outline: as §2
[7] = tested on: Mus musculus; assay: Average weight change of BDF1 female mice at a dose of 0.8 mg/kg per injection; format: functional; outline: as §2
[8] = tested on: Mus musculus; assay: Average weight change of BDF1 female mice at a dose of 48 mg/kg per injection; format: functional; outline: as §2
[9] = tested on: P388; assay: Compound was tested for antitumor activity against P388 Murine leukemia in BDF1 female mice at a dose of 51.2 mg/kg per injection (MST treated / MST control x 100); format: functional, Mus musculus
Outline: (§3)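 P388 ascites cells (10^6) implanted ip into BDF1 female mice. Aziridinomitosene given on day 1 only, six mice per dose; ten saline-treated mice on day 1 only as controls. Read-out is median survival time in days, %T/C = MST treated/MST control × 100, with 125 taken as significant. Mitomycin C run as a positive control at its optimal dose.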

[10] = Partition coefficient (logP); format: physicochemical; conditions: octanol/water
[11] = tested on: P388; assay: (§4) Compound was tested for antitumor activity against P388 Murine leukemia in BDF1 female mice at a dose of 12.8 mg/kg per injection; format: functional, Mus musculus; set-up: unit not given here; outline: as §3
[12] = tested on: P388; assay: Compound was tested for antitumor activity against P388 Murine leukemia in BDF1 female mice at a dose of 0.8 mg/kg per injection; format: functional, Mus musculus; outline: as §3
[13] = tested on: Mus musculus; assay: Average weight change of BDF1 female mice at a dose of 3.2 mg/kg per injection; format: functional; outline: as §2
[14] = tested on: P388; assay: Compound was tested for antitumor activity against P388 Murine leukemia in BDF1 female mice at a dose of 25.6 mg/kg per injection (MST treated / MST control x 100); format: functional, Mus musculus; outline: as §3
[15] = tested on: P388; assay: Compound was tested for antitumor activity against P388 Murine leukemia in BDF1 female mice at a dose of 3.2 mg/kg per injection (MST treated / MST control x 100); format: functional, Mus musculus; outline: as §3
[16] = tested on: Mus musculus; assay: Average weight change of BDF1 female mice at a dose of 1.6 mg/kg per injection; format: functional; outline: as §2
[17] = tested on: P388; assay: Minimum effective dose determined against P-388 Murine leukemia in BDF1 female mice.; format: functional; conditions: Mus musculus, read-out: MED
[18] = tested on: Mus musculus; assay: Average weight change of BDF1 female mice at a dose of 12 mg/kg per injection; format: functional; outline: as §2
[19] = tested on: L1210; assay: Compound was tested for antitumor activity against L-1210 Murine leukemia in BDF1 female mice at a dose of 6 mg/kg per injection; format: functional, Mus musculus; outline: as §1
[20] = tested on: L1210; assay: Compound was tested for antitumor activity against L-1210 Murine leukemia in BDF1 female mice at a dose of 12 mg/kg per injection; format: functional, Mus musculus; outline: as §1
[21] = tested on: Mus musculus; assay: Average weight change of BDF1 female mice at a dose of 6.4 mg/kg per injection; format: functional; outline: as §2
[22] = tested on: P388; assay: Compound was tested for antitumor activity against P388 Murine leukemia in BDF1 female mice at a dose of 1.6 mg/kg per injection given as MST treated / MST control x 100; format: functional, Mus musculus; outline: as §3
[23] = tested on: P388; assay: Compound was tested for antitumor activity against P388 Murine leukemia in BDF1 female mice at a dose of 25.6 mg/kg per injection; format: functional, Mus musculus; outline: as §3
[24] = tested on: P388; assay: Compound was tested for antitumor activity against P388 Murine leukemia in BDF1 female mice at a dose of 6.4 mg/kg per injection; format: functional, Mus musculus; outline: as §3
[25] = tested on: P388; assay: as §4; format: functional, Mus musculus; outline: as §3
[26] = tested on: Mus musculus; assay: Average weight change of BDF1 female mice at a dose of 51.2 mg/kg per injection; format: functional; outline: as §2
[27] = tested on: P388; assay: Compound was tested for antitumor activity against P388 Murine leukemia in BDF1 female mice at a dose of 1.6 mg/kg per injection; format: functional, Mus musculus; outline: as §3
[28] = tested on: P388; assay: Compound was tested for antitumor activity against P388 Murine leukemia in BDF1 female mice at a dose of 0.2 mg/kg per injection; format: functional, Mus musculus; outline: as §3
[29] = tested on: P388; assay: Compound was tested for antitumor activity against P388 Murine leukemia in BDF1 female mice at a dose of 0.4 mg/kg per injection; format: functional, Mus musculus; outline: as §3
[30] = tested on: P388; assay: Compound was tested for antitumor activity against P388 Murine leukemia in BDF1 female mice at a dose of 3.2 mg/kg per injection; format: functional, Mus musculus; outline: as §3
[31] = tested on: P388; assay: Compound was tested for antitumor activity against P388 Murine leukemia in BDF1 female mice at a dose of 1.6 mg/kg per injection (MST treated / MST control x 100); format: functional, Mus musculus; outline: as §3
[32] = tested on: L1210; assay: Compound was tested for antitumor activity against L-1210 Murine leukemia in BDF1 female mice at a dose of 1.5 mg/kg per injection; format: functional, Mus musculus
Outline: (§5)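 L-1210 leukemia, NCI protocol: 10^6 ascites cells implanted ip into BDF1 female mice. Six mice per dose, single dose on day 1 only, with a 36-mouse control group. Read-out is median survival time (MST), reported as %T/C = MST treated/MST control × 100, with 125 taken as significant. Average weight change is treated minus control weight.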

[33] = tested on: Mus musculus; assay: Average weight change of BDF1 female mice at a dose of 3 mg/kg per injection; format: functional; outline: as §5
[34] = tested on: L1210; assay: Compound was tested for antitumor activity against L-1210 Murine leukemia in BDF1 female mice at a dose of 3 mg/kg per injection; format: functional, Mus musculus; outline: as §5
[35] = tested on: Mus musculus; assay: Average weight change of BDF1 female mice at a dose of 1.5 mg/kg per injection; format: functional; outline: as §5

`CC1=C(N2CC2)C(=O)c2c(COC(N)=O)c3n(c2C1=O)CC1NC31` (configuration not stated) showed an MST [1] of 120 days, a Weight change [2] of -2.6 g and an MST [3] of 131 days. For the same compound, the Weight change [4] was -0.4 g, the Weight change [5] was 0.9 g and the Weight change [6] was -0.4 g. For the same compound, the Weight change [7] was 0.9 g, the Weight change [8] was -4.2 g and the T/C [9] was 206%. It also gave a logP [10] of 0.3, an MST [11] of 172 and an MST [12] of 111 days. It also gave a Weight change [13] of 1 g, a T/C [14] of 189% and a T/C [15] of 144%. The Weight change [16] was 1 g, the minimal effective dose [17] was 1.6 mg/kg and the Weight change [18] was -1.3 g. It also gave a % T/C [19] of 118% and a % T/C [20] of 122%.

In the case of `CC1=C(N)C(=O)c2c(COC(N)=O)c3n(c2C1=O)CC1NC31` (configuration not stated), the MST [1] is reported as 100 days, the Weight change [2] is reported as -0.3 g and the MST [3] is reported as 94 days. The Weight change [4] was 0.1 g, the Weight change [21] was -1.2 g and the Weight change [5] was -0.8 g. It also gave a Weight change [6] of -0.8 g, a T/C [22] of 211% and a Weight change [8] of 0.2 g. For the same compound, the logP [10] was 0.23, the MST [23] was 128 % T/C and the MST [24] was 117 %T/C. For the same compound, the MST [25] was 117 days, the minimal effective dose [17] was 25.6 mg/kg and the Weight change [18] was 0 g. It also gave a T/C [19] of 100% and a T/C [20] of 100%.

In the case of `CC1=C(N2CC2C)C(=O)c2c(COC(N)=O)c3n(c2C1=O)CC1C3N1C` (configuration not stated), the Weight change [21] is reported as -0.4 g, the Weight change [5] is reported as -0.5 g and the Weight change [6] is reported as -1 g. It also gave a Weight change [26] of -1.3 g, a logP [10] of 1.23 and an MST [11] of 238. It also gave an MST [27] of 156 days, an MST [24] of 194 %T/C and an MST [12] of 125 days. It also gave a T/C [28] of 125%, an MST [29] of 138 days and a Weight change [13] of 0 g. It also gave a T/C [15] of 163%, a Weight change [16] of 0 g and a minimal effective dose [17] of 0.2 mg/kg.

Compound `COC1=C(C)C(=O)c2c(c(COC(N)=O)c3n2CC2C3N2C)C1=O` (configuration not stated) has a Weight change [21] of -0.3 g, a Weight change [5] of -1.7 g and a Weight change [7] of 0.8 g. It also gave an MST [30] of 188 days, a T/C [31] of 156% and a logP [10] of 1.28. For the same compound, the MST [11] was 213, the MST [24] was 213 days and the MST [12] was 150 days. It also gave a Weight change [13] of 0.5 g, a Weight change [16] of -0.2 g and a minimal effective dose [17] of 0.8 mg/kg.

For `CO[C@@]12[C@H](COC(N)=O)C3=C(C(=O)C(C)=C(N)C3=O)N1C[C@@H]1N[C@@H]12` [MITOMYCIN], the T/C [32] was 116%, the Weight change [4] was -3.3 g and the Weight change [33] was -0.9 g. For the same compound, the T/C [34] was 118%, the Weight change [35] was -0.8 g and the Weight change [18] was -4.8 g. The % T/C [19] was 146% and the % T/C [20] was 118%.

In the case of `CC1=C(N)C(=O)c2c(COC(N)=O)c3n(c2C1=O)CC1C3N1C` (configuration not stated), the Weight change [5] is reported as -0.4 g, the Weight change [6] is reported as -0.1 g and the T/C [22] is reported as 211%. The MST [23] was 100 % T/C and the MST [25] was 100 days.
